{"source": "the RNAGym collection of RNA variant scans (doi:10.1002/anie.201605470)", "parents": {"B1": {"name": "Osa-1-4 twister ribozyme (parent)", "chain": "CCGCCUAACACUGCCAAUGCCGGUCCCAAGCCCGGAUAAAAGUGGAGGGGGCGG"}}, "data": [{"variants_of": "B1", "assay": "self-cleavage, relative activity (ratio to wild type); higher = more cleavage; co-transcriptional", "in_short": "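A DNA template encoding a 54-nucleotide twister ribozyme from Oryza sativa was made so that each of the 48 positions downstream of the cleavage site carried 97 % wild-type base and 1 % of each other base. Transcription in vitro ran for 2 h at 37 °C, during which the ribozyme could cleave itself. Reverse transcription used a template-switching oligonucleotide, and the products were PCR-amplified and deep-sequenced. Each read was scored as cleaved or uncleaved by whether upstream sequence was present, and relative activity is the fraction cleaved normalised to wild type.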", "values": [{"variant": "A10U G30C", "self-cleavage": 0.01}, {"variant": "A10U G30U", "self-cleavage": 0.01}, {"variant": "A10U G30A", "self-cleavage": 0.01}, {"variant": "C11A U24G", "self-cleavage": 0.07}, {"variant": "C11A U24A", "self-cleavage": 0.05}, {"variant": "C11A U24C", "self-cleavage": 0.06}, {"variant": "A10U G34C", "self-cleavage": 0.03}, {"variant": "A10U G34A", "self-cleavage": 0.05}, {"variant": "A10U G34U", "self-cleavage": 0.03}, {"variant": "A10U C11G", "self-cleavage": 0.03}, {"variant": "A10U C11A", "self-cleavage": 0.04}, {"variant": "A10U C11U", "self-cleavage": 0.05}, {"variant": "A10U", "self-cleavage": 0.05}, {"variant": "A10U A7G", "self-cleavage": 0.08}, {"variant": "A10U A7C", "self-cleavage": 0.02}, {"variant": "A10U A7U", "self-cleavage": 0.03}, {"variant": "A10U G35A", "self-cleavage": 0.06}, {"variant": "A10U G35C", "self-cleavage": 0.03}, {"variant": "A10U G35U", "self-cleavage": 0.04}, {"variant": "A10U G48C", "self-cleavage": 0.01}, {"variant": "A10U G48U", "self-cleavage": 0.01}, {"variant": "A10U G48A", "self-cleavage": 0.02}, {"variant": "C11A G54C", "self-cleavage": 0.66}, {"variant": "C11A G54U", "self-cleavage": 0.71}, {"variant": "C11A G54A", "self-cleavage": 0.62}, {"variant": "C11A G30C", "self-cleavage": 0.03}, {"variant": "C11A G30A", "self-cleavage": 0.03}, {"variant": "C11A G30U", "self-cleavage": 0.03}, {"variant": "C11A U12A", "self-cleavage": 0.09}, {"variant": "C11A U12C", "self-cleavage": 0.14}, {"variant": "C11A U12G", "self-cleavage": 0.09}, {"variant": "A10G G30U", "self-cleavage": 0.05}, {"variant": "A10G G30A", "self-cleavage": 0.05}, {"variant": "A10G G30C", "self-cleavage": 0.07}, {"variant": "A10G G35U", "self-cleavage": 0.4}, {"variant": "A10G G35C", "self-cleavage": 0.13}, {"variant": "A10G G35A", "self-cleavage": 0.41}, {"variant": "C11G C9G", "self-cleavage": 0.19}, {"variant": "C11G C9A", "self-cleavage": 0.09}, {"variant": "C11G C9U", "self-cleavage": 0.07}, {"variant": "C11G C15G", "self-cleavage": 0.1}, {"variant": "C11G C15A", "self-cleavage": 0.09}, {"variant": "C11G C15U", "self-cleavage": 0.08}, {"variant": "C11G C14A", "self-cleavage": 0.05}, {"variant": "C11G C14U", "self-cleavage": 0.13}, {"variant": "C11G C14G", "self-cleavage": 0.06}, {"variant": "A10U U43A", "self-cleavage": 0.79}, {"variant": "A10U U43C", "self-cleavage": 0.03}, {"variant": "A10U U43G", "self-cleavage": 0.59}, {"variant": "C11A G42U", "self-cleavage": 0.73}, {"variant": "C11A G42C", "self-cleavage": 0.83}, {"variant": "C11A G42A", "self-cleavage": 0.76}, {"variant": "A10U U12G", "self-cleavage": 0.02}, {"variant": "A10U U12A", "self-cleavage": 0.05}, {"variant": "A10U U12C", "self-cleavage": 0.02}, {"variant": "A10U C21G", "self-cleavage": 0.02}, {"variant": "A10U C21A", "self-cleavage": 0.03}, {"variant": "A10U C21U", "self-cleavage": 0.07}, {"variant": "A10G U12G", "self-cleavage": 0.2}, {"variant": "A10G U12C", "self-cleavage": 0.12}, {"variant": "A10G U12A", "self-cleavage": 0.21}, {"variant": "A10U A29C", "self-cleavage": 0.01}, {"variant": "A10U A29U", "self-cleavage": 0.03}, {"variant": "A10U A29G", "self-cleavage": 0.03}, {"variant": "A10G U18C", "self-cleavage": 0.68}, {"variant": "A10G U18A", "self-cleavage": 0.85}, {"variant": "A10G U18G", "self-cleavage": 0.66}, {"variant": "A10U A41U", "self-cleavage": 0.07}, {"variant": "A10U A41G", "self-cleavage": 0.04}, {"variant": "A10U A41C", "self-cleavage": 0.04}, {"variant": "A10U C27U", "self-cleavage": 0.05}, {"variant": "A10U C27G", "self-cleavage": 0.04}, {"variant": "A10U C27A", "self-cleavage": 0.02}, {"variant": "C11A C14G", "self-cleavage": 0.1}, {"variant": "C11A C14U", "self-cleavage": 0.15}, {"variant": "C11A C14A", "self-cleavage": 0.07}, {"variant": "C11G C20U", "self-cleavage": 0.5}, {"variant": "C11G C20G", "self-cleavage": 0.04}, {"variant": "C11G C20A", "self-cleavage": 0.4}, {"variant": "A10G G45C", "self-cleavage": 0.06}, {"variant": "A10G G45A", "self-cleavage": 0.17}, {"variant": "A10G G45U", "self-cleavage": 0.1}, {"variant": "C11A U37A", "self-cleavage": 0.48}, {"variant": "C11A U37C", "self-cleavage": 0.88}, {"variant": "C11A U37G", "self-cleavage": 0.81}, {"variant": "C11A G13U", "self-cleavage": 0.04}, {"variant": "C11A G13C", "self-cleavage": 0.03}, {"variant": "C11A G13A", "self-cleavage": 0.03}, {"variant": "A10G U24A", "self-cleavage": 0.09}, {"variant": "A10G U24C", "self-cleavage": 0.1}, {"variant": "A10G U24G", "self-cleavage": 0.04}, {"variant": "C11A C15A", "self-cleavage": 0.12}, {"variant": "C11A C15G", "self-cleavage": 0.1}, {"variant": "C11A C15U", "self-cleavage": 0.07}, {"variant": "A10G G42C", "self-cleavage": 0.12}, {"variant": "A10G G42A", "self-cleavage": 0.22}, {"variant": "A10G G42U", "self-cleavage": 0.06}, {"variant": "A10U G53C", "self-cleavage": 0.02}, {"variant": "A10U G53A", "self-cleavage": 0.04}, {"variant": "A10U G53U", "self-cleavage": 0.03}, {"variant": "A10G C32U", "self-cleavage": 0.1}, {"variant": "C11A G44U", "self-cleavage": 0.08}, {"variant": "C11A G44A", "self-cleavage": 0.19}, {"variant": "C11A G44C", "self-cleavage": 0.45}, {"variant": "C11A G49C", "self-cleavage": 0.06}, {"variant": "C11A G49A", "self-cleavage": 0.06}, {"variant": "C11A G49U", "self-cleavage": 0.07}, {"variant": "C11A C31A", "self-cleavage": 0.05}, {"variant": "C11A C31U", "self-cleavage": 0.09}, {"variant": "C11A C31G", "self-cleavage": 0.06}, {"variant": "A10U A16G", "self-cleavage": 0.06}, {"variant": "A10U A16U", "self-cleavage": 0.06}, {"variant": "A10U A16C", "self-cleavage": 0.03}, {"variant": "A10U G49A", "self-cleavage": 0.04}, {"variant": "A10U G49U", "self-cleavage": 0.02}, {"variant": "A10U G49C", "self-cleavage": 0.01}, {"variant": "A10U U37A", "self-cleavage": 0.04}, {"variant": "A10U U37G", "self-cleavage": 0.04}, {"variant": "A10U U37C", "self-cleavage": 0.05}, {"variant": "A10G C52U", "self-cleavage": 0.95}, {"variant": "A10G C52G", "self-cleavage": 0.75}, {"variant": "A10G C52A", "self-cleavage": 0.92}, {"variant": "C11A G23U", "self-cleavage": 0.03}, {"variant": "C11A G23A", "self-cleavage": 0.07}, {"variant": "C11A G23C", "self-cleavage": 0.03}, {"variant": "A10U C15G", "self-cleavage": 0.03}, {"variant": "A10U C15U", "self-cleavage": 0.04}, {"variant": "A10U C15A", "self-cleavage": 0.03}, {"variant": "A10U C52U", "self-cleavage": 0.05}, {"variant": "A10U C52G", "self-cleavage": 0.07}, {"variant": "A10U C52A", "self-cleavage": 0.04}, {"variant": "A10G G34C", "self-cleavage": 0.12}, {"variant": "A10G G34A", "self-cleavage": 0.24}, {"variant": "A10G G34U", "self-cleavage": 0.14}, {"variant": "A10U C20A", "self-cleavage": 0.05}, {"variant": "A10U C20G", "self-cleavage": 0.03}, {"variant": "A10U C20U", "self-cleavage": 0.05}, {"variant": "C11A G48U", "self-cleavage": 0.05}, {"variant": "C11A G48A", "self-cleavage": 0.05}, {"variant": "C11A G48C", "self-cleavage": 0.05}, {"variant": "C11A G45U", "self-cleavage": 0.06}, {"variant": "C11A G45A", "self-cleavage": 0.06}, {"variant": "C11A G45C", "self-cleavage": 0.04}, {"variant": "C11A G50U", "self-cleavage": 0.77}, {"variant": "C11A G50C", "self-cleavage": 0.57}, {"variant": "C11A G50A", "self-cleavage": 0.3}, {"variant": "A10U U18C", "self-cleavage": 0.05}, {"variant": "A10U U18A", "self-cleavage": 0.03}, {"variant": "A10U U18G", "self-cleavage": 0.07}, {"variant": "C11A U18C", "self-cleavage": 0.43}, {"variant": "C11A U18G", "self-cleavage": 0.64}, {"variant": "C11A U18A", "self-cleavage": 0.67}, {"variant": "C11A G22C", "self-cleavage": 0.04}, {"variant": "C11A G22A", "self-cleavage": 0.24}, {"variant": "C11A G22U", "self-cleavage": 0.07}, {"variant": "C11A C9A", "self-cleavage": 0.33}, {"variant": "C11A C9G", "self-cleavage": 0.19}, {"variant": "C11A C9U", "self-cleavage": 0.4}, {"variant": "C11A C26U", "self-cleavage": 0.21}, {"variant": "C11A C26G", "self-cleavage": 0.06}, {"variant": "C11A C26A", "self-cleavage": 0.06}, {"variant": "A10U C26G", "self-cleavage": 0.05}, {"variant": "A10U C26U", "self-cleavage": 0.04}, {"variant": "A10U C26A", "self-cleavage": 0.01}, {"variant": "A10U G51A", "self-cleavage": 0.04}, {"variant": "A10U G51C", "self-cleavage": 0.02}, {"variant": "A10U G51U", "self-cleavage": 0.03}]}]}
